≈ marks a conversion by molar mass, not a printed value.
Key:
[1] = system: Candida albicans; test: Antimicrobial activity against Candida albicans by broth microdilution method; format: functional, organism-based
In short: (§1)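 Standard broth microdilution following NCCLS guidelines. MIC and IC50 values were determined.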

[2] = system: Aspergillus fumigatus; test: Antimicrobial activity against Aspergillus fumigatus by broth microdilution method; format: functional, organism-based; in short: as §1
[3] = Cytotoxicity against human Hep3B cells at 0.001 mg/ml; format: cell-based; conditions: hep 3b2
In short: (§2)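 Antiproliferative assay in human hepatocellular carcinoma Hep3B and human epithelial carcinoma A431 cells. Compounds were tested across 0.001–1 mg/ml.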

[4] = system: Sporothrix schenckii; test: Antimicrobial activity against Sporothrix schenckii by broth microdilution method; format: functional, organism-based; in short: as §1
[5] = system: Cryptococcus neoformans; test: Antimicrobial activity against Cryptococcus neoformans by broth microdilution method; format: functional, organism-based; in short: as §1
[6] = system: A-431; test: Cytotoxicity against human A431 cells at 1 mg/ml; format: cell-based; in short: as §2
[7] = Cytotoxicity against human Hep3B cells; conditions: hep 3b2
[8] = system: Candida parapsilosis; test: Antimicrobial activity against Candida parapsilosis ATCC 22019 by broth microdilution method; format: functional, organism-based; conditions: Lodderomyces parapsilosis; in short: as §1
[9] = system: Candida albicans; test: Antimicrobial activity against Candida albicans infected Swiss mouse assessed as reduction of kidney fungal load at 50 mg/kg, po administered once daily for 7 days measured after 9 days; format: functional; set-up: scale not given: the % may be the effect or the level left
In short: (§3)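 Swiss mice received an intravenous Candida albicans challenge, with five mice per group. Test agent was given orally in PEG 200 once a day for 7 days. Mice were sacrificed on day 9, and kidney fungal burden was counted as CFU/g tissue. Results are expressed as % reduction in CFU relative to the untreated control group.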

[10] = system: Trichophyton mentagrophytes; test: Antimicrobial activity against Trichophyton mentagrophytes by broth microdilution method; format: functional, organism-based; in short: as §1
[11] = system: A-431; test: Cytotoxicity against human A431 cells at 1 mg/ml
[12] = system: Candida albicans; test: Antimicrobial activity against Candida albicans infected Swiss mouse assessed as reduction of kidney fungal load at 25 mg/kg, po administered once daily for 7 days measured after 9 days; format: functional; set-up: scale not given: the % may be the effect or the level left; in short: as §3
[13] = Cytotoxicity against human Hep3B cells at 0.001 mg/ml; conditions: hep 3b2
[14] = system: A-431; test: Cytotoxicity against human A431 cells at 0.001 mg/ml; format: cell-based; in short: as §2

C[C@H](CCC(=O)OCc1cn(CC(O)(Cn2cncn2)c2ccc(F)cc2F)nn1)[C@H]1CC[C@H]2[C@@H]3CC[C@@H]4C[C@H](O)CC[C@]4(C)[C@H]3C[C@H](O)[C@]12C (some centres not stated)
IC50 [1]: < 0.001 mg/L | MIC [1]: < 0.001 mg/L | IC50 [2]: 6.24 mg/L (≈ 8.78 µM) | MIC [2]: > 50 mg/L | Activity [3]: Non-toxic | IC50 [4]: 0.76 mg/L (≈ 1.07 µM) | MIC [4]: 0.84 mg/L (≈ 1.18 µM) | IC50 [5]: < 0.001 mg/L | MIC [5]: 0.01 mg/L (≈ 0.0141 µM) | Activity [6]: Toxic | Activity [7]: Non-toxic | IC50 [8]: 0.38 mg/L (≈ 0.535 µM) | MIC [8]: 0.396 mg/L (≈ 0.557 µM) | Activity [9]: 38.2% | IC50 [10]: 46.5 mg/L (≈ 65.4 µM) | MIC [10]: > 50 mg/L | Activity [11]: Toxic

OC(Cn1cncn1)(Cn1ccnn1)c1ccc(F)cc1F (configuration not stated)
IC50 [1]: 0.72 mg/L (≈ 2.35 µM) | MIC [1]: 1.48 mg/L (≈ 4.83 µM) | IC50 [2]: > 50 mg/L | MIC [2]: > 50 mg/L | IC50 [4]: 5.77 mg/L (≈ 18.8 µM) | MIC [4]: 10.6 mg/L (≈ 34.7 µM) | IC50 [5]: 0.03 mg/L (≈ 0.098 µM) | MIC [5]: 0.78 mg/L (≈ 2.55 µM) | IC50 [8]: 6.83 mg/L (≈ 22.3 µM) | MIC [8]: 12.8 mg/L (≈ 41.9 µM) | IC50 [10]: 6.45 mg/L (≈ 21.1 µM) | MIC [10]: 12.2 mg/L (≈ 39.7 µM)

C[Si](C)(C)c1cn(CC(O)(Cn2cncn2)c2ccc(F)cc2F)nn1 (configuration not stated)
IC50 [1]: 3.04 mg/L (≈ 8.03 µM) | MIC [1]: 3.26 mg/L (≈ 8.61 µM) | IC50 [2]: 43.2 mg/L (≈ 114 µM) | MIC [2]: 49.8 mg/L (≈ 132 µM) | IC50 [4]: 3.11 mg/L (≈ 8.22 µM) | MIC [4]: 3.16 mg/L (≈ 8.35 µM) | IC50 [5]: 1.01 mg/L (≈ 2.67 µM) | MIC [5]: 1.56 mg/L (≈ 4.12 µM) | IC50 [8]: 33.1 mg/L (≈ 87.5 µM) | MIC [8]: 44.5 mg/L (≈ 118 µM) | IC50 [10]: 8.57 mg/L (≈ 22.6 µM) | MIC [10]: 15.6 mg/L (≈ 41.1 µM)

CCCCCCCCn1cc(CC(O)(Cn2cncn2)c2ccc(F)cc2F)nn1 (configuration not stated)
IC50 [1]: 0.001 mg/L (≈ 0.00239 µM) | MIC [1]: 0.002 mg/L (≈ 0.00478 µM) | IC50 [2]: 0.8 mg/L (≈ 1.91 µM) | MIC [2]: 1.12 mg/L (≈ 2.68 µM) | Activity [12]: 41.2% | Activity [3]: Non-toxic | IC50 [4]: 0.008 mg/L (≈ 0.0191 µM) | MIC [4]: 0.036 mg/L (≈ 0.086 µM) | IC50 [5]: < 0.006 mg/L | MIC [5]: 0.002 mg/L (≈ 0.00478 µM) | Activity [6]: Toxic | Activity [7]: Non-toxic | IC50 [8]: 0.002 mg/L (≈ 0.00478 µM) | MIC [8]: 0.01 mg/L (≈ 0.0239 µM) | Activity [9]: 97.4% | IC50 [10]: 0.249 mg/L (≈ 0.595 µM) | MIC [10]: 0.48 mg/L (≈ 1.15 µM)

OC(Cc1c[nH]nn1)(Cn1cncn1)c1ccc(F)cc1F (configuration not stated)
IC50 [1]: 2.74 mg/L (≈ 8.95 µM) | MIC [1]: 3.16 mg/L (≈ 10.3 µM) | IC50 [2]: > 50 mg/L | MIC [2]: > 50 mg/L | IC50 [4]: 4.43 mg/L (≈ 14.5 µM) | MIC [4]: 12.4 mg/L (≈ 40.5 µM) | IC50 [5]: 0.69 mg/L (≈ 2.25 µM) | MIC [5]: 3.12 mg/L (≈ 10.2 µM) | IC50 [8]: 16.8 mg/L (≈ 55 µM) | MIC [8]: 29.1 mg/L (≈ 95 µM) | IC50 [10]: 47 mg/L (≈ 153 µM) | MIC [10]: 49 mg/L (≈ 160 µM)

C[C@H](CCC(=O)OCc1cn(CC(O)(Cn2cncn2)c2ccc(F)cc2F)nn1)[C@H]1CC[C@H]2[C@@H]3[C@H](O)C[C@@H]4C[C@H](O)CC[C@]4(C)[C@H]3C[C@H](O)[C@]12C (some centres not stated)
IC50 [1]: 0.35 mg/L (≈ 0.482 µM) | MIC [1]: 0.442 mg/L (≈ 0.608 µM) | IC50 [2]: 31.2 mg/L (≈ 43 µM) | MIC [2]: > 50 mg/L | Activity [13]: Non-toxic | Activity [3]: Non-toxic | IC50 [4]: 11.3 mg/L (≈ 15.5 µM) | MIC [4]: 12.6 mg/L (≈ 17.3 µM) | IC50 [5]: 0.03 mg/L (≈ 0.0413 µM) | MIC [5]: 0.19 mg/L (≈ 0.261 µM) | Activity [6]: Toxic | IC50 [8]: 2.93 mg/L (≈ 4.03 µM) | MIC [8]: 5.15 mg/L (≈ 7.09 µM) | IC50 [10]: 8.9 mg/L (≈ 12.2 µM) | MIC [10]: 18.4 mg/L (≈ 25.3 µM) | Activity [11]: Toxic

CCCCCCc1cn(CC(O)(Cn2cncn2)c2ccc(F)cc2F)nn1 (configuration not stated)
IC50 [1]: 0.018 mg/L (≈ 0.0461 µM) | MIC [1]: 0.032 mg/L (≈ 0.082 µM) | IC50 [2]: 5 mg/L (≈ 12.8 µM) | MIC [2]: 6.9 mg/L (≈ 17.7 µM) | Activity [3]: Non-toxic | IC50 [4]: 0.043 mg/L (≈ 0.11 µM) | MIC [4]: 0.14 mg/L (≈ 0.359 µM) | IC50 [5]: < 0.01 mg/L | MIC [5]: 0.02 mg/L (≈ 0.0512 µM) | Activity [6]: Toxic | Activity [7]: Non-toxic | IC50 [8]: 0.12 mg/L (≈ 0.307 µM) | MIC [8]: 0.39 mg/L (≈ 0.999 µM) | Activity [9]: 95% | IC50 [10]: 2.46 mg/L (≈ 6.3 µM) | MIC [10]: 6.72 mg/L (≈ 17.2 µM) | Activity [11]: Toxic

C[C@@H]1[C@H](O)[C@@H](C)/C=C/C=C/C=C/C=C/C=C/C=C/C=C/[C@H](O[C@@H]2O[C@H](C)[C@@H](O)[C@H](N)[C@@H]2O)C[C@@H]2O[C@](O)(C[C@@H](O)C[C@@H](O)[C@H](O)CC[C@@H](O)C[C@@H](O)CC(=O)O[C@H]1C)C[C@H](O)[C@H]2C(=O)O [AMPHOTERICIN B]
MIC [1]: 0.12 mg/L (≈ 0.13 µM) | MIC [2]: 0.5 mg/L (≈ 0.541 µM) | Activity [13]: Non-toxic | Activity [3]: Non-toxic | MIC [4]: 0.12 mg/L (≈ 0.13 µM) | MIC [5]: 0.06 mg/L (≈ 0.0649 µM) | Activity [6]: Toxic | MIC [8]: 0.12 mg/L (≈ 0.13 µM) | IC50 [10]: 0.02 mg/L (≈ 0.0216 µM) | MIC [10]: 0.12 mg/L (≈ 0.13 µM) | Activity [11]: Toxic

OC(Cn1cncn1)(Cn1cncn1)c1ccc(F)cc1F [FLUCONAZOLE]
MIC [1]: 0.5 mg/L (≈ 1.63 µM) | MIC [2]: 2 mg/L (≈ 6.53 µM) | Activity [13]: Non-toxic | Activity [3]: Non-toxic | MIC [4]: 2 mg/L (≈ 6.53 µM) | IC50 [5]: 0.45 mg/L (≈ 1.47 µM) | MIC [5]: 1 mg/L (≈ 3.27 µM) | Activity [6]: Toxic | Activity [14]: Toxic | MIC [8]: 1 mg/L (≈ 3.27 µM) | IC50 [10]: 0.6 mg/L (≈ 1.96 µM) | MIC [10]: 1 mg/L (≈ 3.27 µM)

CC(=O)N1CCN(c2ccc(OCC3COC(Cn4ccnc4)(c4ccc(Cl)cc4Cl)O3)cc2)CC1 (configuration not stated) [KETOCONAZOLE]
IC50 [1]: 0.001 mg/L (≈ 0.00188 µM) | MIC [1]: 0.002 mg/L (≈ 0.00376 µM) | IC50 [2]: 0.008 mg/L (≈ 0.0151 µM) | MIC [2]: 2 mg/L (≈ 3.76 µM) | Activity [13]: Non-toxic | Activity [3]: Non-toxic | IC50 [4]: 0.026 mg/L (≈ 0.0489 µM) | MIC [4]: 0.031 mg/L (≈ 0.0583 µM) | IC50 [5]: 0.001 mg/L (≈ 0.00188 µM) | MIC [5]: 0.001 mg/L (≈ 0.00188 µM) | Activity [6]: Toxic | IC50 [8]: 0.024 mg/L (≈ 0.0452 µM) | MIC [8]: 0.031 mg/L (≈ 0.0583 µM) | IC50 [10]: 2.12 mg/L (≈ 3.99 µM) | MIC [10]: 4 mg/L (≈ 7.53 µM) | Activity [11]: Toxic

Source: ChEMBL document CHEMBL1143294, “Synthesis and antifungal activity of 1,2,3-triazole containing fluconazole analogues” (Bioorg Med Chem Lett, 2009)
